ChEMBL document CHEMBL4339192, “De Novo Designed Amphipathic α-Helical Antimicrobial Peptides Incorporating Dab and Dap Residues on the Polar Face To Treat the Gram-Negative Pathogen, Acinetobacter baumannii” (J Med Chem, 2019)
Converted amounts (≈) assume the structure as drawn. Where a SMILES comes first, the peptide text is derived from it. [ ]: non-standard residue; d: D form. Dab = NCC[C@H](N)C(=O)O

Legend:
[1] = Therapeutic index, ratio of HC50 for human RBC to MIC for polymyxin B/colistin-resistant Acinetobacter baumannii M89952; format: toxicity; conditions: human red blood cells, read-out: TI
Method in brief: (§1)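 T.I. = HC50/MIC. For HC50, peptide (quantified by amino acid analysis) was two-fold serially diluted over 12 concentrations up to 1000 μg/mL. It was incubated with 1% fresh human erythrocytes in PBS, pH 7.4, for 18 h at 37 °C. After 800g centrifugation, hemoglobin was read at 570 nm against water (100%) and no-peptide (0%) controls. HC50 came from a lysis-versus-concentration plot, average of 3 replicates.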

Acinetobacter baumannii [2] = assay: Antibacterial activity against Acinetobacter baumannii isolate 1035794 measured after 24 hrs by microtiter dilution method; format: functional; conditions: isolate 1035794, 24 h
Method in brief: (§2)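 Broth microdilution in Mueller-Hinton (MH) medium. […] Plates were incubated 24 h at 37 °C. MIC was the lowest peptide concentration that inhibited growth, based on three sets of replicates.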

Acinetobacter baumannii [3] = assay: Antibacterial activity against Acinetobacter baumannii isolate 1021371 measured after 24 hrs by microtiter dilution method; format: functional; conditions: isolate 1021371, 24 h; method in brief: as §2
[4] = Therapeutic index, ratio of HC50 for human RBC to MIC for polymyxin B/colistin-resistant Acinetobacter baumannii M89941; format: toxicity; conditions: human red blood cells, read-out: TI; method in brief: as §1
Acinetobacter baumannii [5] = assay: Antibacterial activity against Acinetobacter baumannii isolate 981650 measured after 24 hrs by microtiter dilution method; format: functional; conditions: isolate 981650, 24 h; method in brief: as §2
Acinetobacter baumannii [6] = assay: Antibacterial activity against Acinetobacter baumannii isolate 1018887 measured after 24 hrs by microtiter dilution method; format: functional; conditions: isolate 1018887, 24 h; method in brief: as §2
Acinetobacter baumannii [7] = assay: Antibacterial activity against Acinetobacter baumannii isolate 1010245 measured after 24 hrs by microtiter dilution method; format: functional; conditions: isolate 1010245, 24 h; method in brief: as §2
[8] = Therapeutic index, ratio of HC50 for human RBC to MIC for polymyxin B/colistin-resistant Acinetobacter baumannii M89963; format: toxicity; conditions: human red blood cells, read-out: TI; method in brief: as §1
Acinetobacter baumannii [9] = assay: Antibacterial activity against polymyxin B/colistin-resistant Acinetobacter baumannii M89963 measured after 24 hrs by microtiter dilution method; format: functional; conditions: M89963, 24 h; method in brief: as §2
Acinetobacter baumannii [10] = assay: Antibacterial activity against polymyxin B/colistin-resistant Acinetobacter baumannii M89953 measured after 24 hrs by microtiter dilution method; format: functional; conditions: M89953, 24 h; method in brief: as §2
Acinetobacter baumannii [11] = assay: Antibacterial activity against Acinetobacter baumannii isolate 1002956 measured after 24 hrs by microtiter dilution method; format: functional; conditions: isolate 1002956, 24 h; method in brief: as §2
Acinetobacter baumannii [12] = assay: Antibacterial activity against Acinetobacter baumannii isolate 1017395 measured after 24 hrs by microtiter dilution method; format: functional; conditions: isolate 1017395, 24 h; method in brief: as §2
[13] = Therapeutic index, ratio of HC50 for human RBC to MIC for polymyxin B/colistin-resistant Acinetobacter baumannii M89951; format: toxicity; conditions: human red blood cells, read-out: TI; method in brief: as §1
[14] = Therapeutic index, ratio of HC50 for human RBC to MIC for polymyxin B/colistin-resistant Acinetobacter baumannii M89955; format: toxicity; conditions: human red blood cells, read-out: TI; method in brief: as §1
Acinetobacter baumannii [15] = assay: Antibacterial activity against polymyxin B/colistin-resistant Acinetobacter baumannii M89951 measured after 24 hrs by microtiter dilution method; format: functional; conditions: M89951, 24 h; method in brief: as §2
Acinetobacter baumannii [16] = assay: Antibacterial activity against polymyxin B/colistin-resistant Acinetobacter baumannii M89941 measured after 24 hrs by microtiter dilution method; format: functional; conditions: M89941, 24 h; method in brief: as §2
Acinetobacter baumannii [17] = assay: Antibacterial activity against Acinetobacter baumannii isolate 963618 measured after 24 hrs by microtiter dilution method; format: functional; conditions: isolate 963618, 24 h; method in brief: as §2
Acinetobacter baumannii [18] = assay: Antibacterial activity against Acinetobacter baumannii isolate 968886 measured after 24 hrs by microtiter dilution method; format: functional; conditions: isolate 968886, 24 h; method in brief: as §2
Acinetobacter baumannii [19] = assay: Antibacterial activity against Acinetobacter baumannii isolate 964304 measured after 24 hrs by microtiter dilution method; format: functional; conditions: isolate 964304, 24 h; method in brief: as §2
Acinetobacter baumannii [20] = assay: Antibacterial activity against Acinetobacter baumannii 649 measured after 24 hrs in presence of 25% human serum by microtiter dilution method; format: functional; conditions: Acinetobacter baumannii, 649, 24 h
Method in brief: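 Blood strain 649 was tested by MH broth microdilution with and without 25% (v/v) human serum added to the medium. The test used a final inoculum of 5 × 10^5 cfu/mL and incubation at 37 °C. The ratio is the MIC in serum over the MIC in MH alone.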

Acinetobacter baumannii [21] = assay: Antibacterial activity against Acinetobacter baumannii isolate 1035166 measured after 24 hrs by microtiter dilution method; format: functional; conditions: isolate 1035166, 24 h; method in brief: as §2
Acinetobacter baumannii [22] = assay: Antibacterial activity against Acinetobacter baumannii isolate 1010282 measured after 24 hrs by microtiter dilution method; format: functional; conditions: isolate 1010282, 24 h; method in brief: as §2
Acinetobacter baumannii [23] = assay: Antibacterial activity against polymyxin B/colistin-resistant Acinetobacter baumannii M89952 measured after 24 hrs by microtiter dilution method; format: functional; conditions: M89952, 24 h; method in brief: as §2
Acinetobacter baumannii [24] = assay: Antibacterial activity against Acinetobacter baumannii 649 measured after 24 hrs by microtiter dilution method; format: functional; conditions: Acinetobacter baumannii, 649, 24 h; method in brief: as §2
Acinetobacter baumannii [25] = assay: Antibacterial activity against Acinetobacter baumannii isolate 1007660 measured after 24 hrs by microtiter dilution method; format: functional; conditions: isolate 1007660, 24 h; method in brief: as §2
Acinetobacter baumannii [26] = assay: Antibacterial activity against Acinetobacter baumannii isolate 977751 measured after 24 hrs by microtiter dilution method; format: functional; conditions: isolate 977751, 24 h; method in brief: as §2
Acinetobacter baumannii [27] = assay: Antibacterial activity against Acinetobacter baumannii isolate 961997 measured after 24 hrs by microtiter dilution method; format: functional; conditions: isolate 961997, 24 h; method in brief: as §2
Acinetobacter baumannii [28] = assay: Antibacterial activity against Acinetobacter baumannii isolate 1001611 measured after 24 hrs by microtiter dilution method; format: functional; conditions: isolate 1001611, 24 h; method in brief: as §2
Acinetobacter baumannii [29] = assay: Antibacterial activity against polymyxin B/colistin-resistant Acinetobacter baumannii M89949 measured after 24 hrs by microtiter dilution method; format: functional; conditions: M89949, 24 h; method in brief: as §2
[30] = Therapeutic index, ratio of HC50 for human RBC to MIC for polymyxin B/colistin-resistant Acinetobacter baumannii M89949; format: toxicity; conditions: human red blood cells, read-out: TI; method in brief: as §1
Acinetobacter baumannii [31] = assay: Antibacterial activity against Acinetobacter baumannii isolate 9383370 measured after 24 hrs by microtiter dilution method; format: functional; conditions: isolate 9383370, 24 h; method in brief: as §2
Acinetobacter baumannii [32] = assay: Antibacterial activity against Acinetobacter baumannii isolate 963659 measured after 24 hrs by microtiter dilution method; format: functional; conditions: isolate 963659, 24 h; method in brief: as §2
[33] = Hemolytic activity against human RBC measured after 18 hrs by spectrophotometric method; format: ADME, cell-based, Erythrocyte; conditions: human red blood cells (erythrocytes)
Method in brief: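 Peptide (amount by amino acid analysis), two-fold serial dilutions at 12 concentrations up to 1000 μg/mL, with 1% human erythrocytes in PBS pH 7.4, 37 °C, 18 h. Unlysed cells removed by centrifugation (800g); hemoglobin read at 570 nm. Water-lysed cells = 100%, no-peptide cells = 0%. HC50 from plot of % lysis vs concentration (μM), average of 3 replicates.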

[34] = Therapeutic index, ratio of HC50 for human RBC to MIC for polymyxin B/colistin-resistant Acinetobacter baumannii M89953; format: toxicity; conditions: human red blood cells, read-out: TI; method in brief: as §1
Acinetobacter baumannii [35] = assay: Antibacterial activity against Acinetobacter baumannii isolate 952654 measured after 24 hrs by microtiter dilution method; format: functional; conditions: isolate 952654, 24 h; method in brief: as §2
Acinetobacter baumannii [36] = assay: Antibacterial activity against polymyxin B/colistin-resistant Acinetobacter baumannii M89955 measured after 24 hrs by microtiter dilution method; format: functional; conditions: M89955, 24 h; method in brief: as §2
Acinetobacter baumannii [37] = assay: Antibacterial activity against Acinetobacter baumannii isolate 965463 measured after 24 hrs by microtiter dilution method; format: functional; conditions: isolate 965463, 24 h; method in brief: as §2

CC(=O)N[C@H](CCCCN)C(=O)N[C@H](CC(C)C)C(=O)N[C@@H](CCN)C(=O)N[C@H](CO)C(=O)N[C@H](CC(C)C)C(=O)N[C@H](CC(C)C)C(=O)N[C@@H](CCN)C(=O)N[C@@H](C(=O)N[C@H](CC(C)C)C(=O)N[C@H](CO)C(=O)N[C@@H](CCN)C(=O)N[C@H](C)C(=O)N[C@H](CCCCN)C(=O)N[C@H](C)C(=O)N[C@H](C)C(=O)N[C@H](CCCCN)C(=O)N[C@H](CC(C)C)C(=O)N[C@@H](CCN)C(=O)N[C@@H](C(=O)N[C@H](CC(C)C)C(=O)N[C@H](CC(C)C)C(=O)N[C@@H](CCN)C(=O)N[C@H](C)C(=O)N[C@H](CC(C)C)C(=O)N[C@H](CO)C(=O)N[C@@H](CCN)C(N)=O)[C@H](C)O)[C@H](C)O (Ac-[dK][dL][Dab][dS][dL][dL][Dab][dT][dL][dS][Dab][dA][dK][dA][dA][dK][dL][Dab][dT][dL][dL][Dab][dA][dL][dS][Dab]-NH2)
selectivity ratio [1]: > 742 | MIC (Acinetobacter baumannii [2]): 1.5 µM (≈ 4.05 µg/mL) | MIC (Acinetobacter baumannii [3]): 1.5 µM (≈ 4.05 µg/mL) | selectivity ratio [4]: > 742 | MIC (Acinetobacter baumannii [5]): 0.7 µM (≈ 1.89 µg/mL) | MIC (Acinetobacter baumannii [6]): 0.7 µM (≈ 1.89 µg/mL) | MIC (Acinetobacter baumannii [7]): 0.7 µM (≈ 1.89 µg/mL) | selectivity ratio [8]: > 742 | MIC (Acinetobacter baumannii [9]): 1.4 µM (≈ 3.78 µg/mL) | MIC (Acinetobacter baumannii [10]): 1.4 µM (≈ 3.78 µg/mL) | MIC (Acinetobacter baumannii [11]): 0.7 µM (≈ 1.89 µg/mL) | MIC (Acinetobacter baumannii [12]): 3 µM (≈ 8.09 µg/mL) | selectivity ratio [13]: > 742 | selectivity ratio [14]: > 742 | MIC (Acinetobacter baumannii [15]): 1.4 µM (≈ 3.78 µg/mL) | MIC (Acinetobacter baumannii [16]): 0.7 µM (≈ 1.89 µg/mL) | MIC (Acinetobacter baumannii [17]): 0.7 µM (≈ 1.89 µg/mL) | MIC (Acinetobacter baumannii [18]): 1.5 µM (≈ 4.05 µg/mL) | MIC (Acinetobacter baumannii [19]): 1.5 µM (≈ 4.05 µg/mL) | MIC (Acinetobacter baumannii [20]): 0.2 µM | MIC (Acinetobacter baumannii [21]): 0.7 µM (≈ 1.89 µg/mL) | MIC (Acinetobacter baumannii [22]): 0.7 µM (≈ 1.89 µg/mL) | MIC (Acinetobacter baumannii [23]): 0.7 µM (≈ 1.89 µg/mL) | MIC (Acinetobacter baumannii [24]): 0.7 µM (≈ 1.89 µg/mL) | MIC (Acinetobacter baumannii [25]): 0.7 µM (≈ 1.89 µg/mL) | MIC (Acinetobacter baumannii [26]): 0.7 µM (≈ 1.89 µg/mL) | MIC (Acinetobacter baumannii [27]): 0.7 µM (≈ 1.89 µg/mL) | MIC (Acinetobacter baumannii [28]): 0.7 µM (≈ 1.89 µg/mL) | MIC (Acinetobacter baumannii [29]): 0.7 µM (≈ 1.89 µg/mL) | selectivity ratio [30]: > 742 | MIC (Acinetobacter baumannii [31]): 0.7 µM (≈ 1.89 µg/mL) | MIC (Acinetobacter baumannii [32]): 0.7 µM (≈ 1.89 µg/mL) | HC50 at 18 h [33]: > 742 µM | selectivity ratio [34]: > 742 | MIC (Acinetobacter baumannii [35]): 1.5 µM (≈ 4.05 µg/mL) | MIC (Acinetobacter baumannii [36]): 0.7 µM (≈ 1.89 µg/mL) | MIC (Acinetobacter baumannii [37]): 3 µM (≈ 8.09 µg/mL)
